# Activity calls are given as the source filed them. No cut-off for these calls is given here.
# Key:
# PC-3 [1] = experiment: Cytotoxicity against human PC3 cells after 72 hrs by MTT assay; type: functional, cell-based; conditions: PC-3, 72 h
# Procedure, shortened: (§1)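 MTT assay: 1800 cells/well plated, overnight at 37 °C, then graded concentrations for 72 h at 37 °C. MTT added for 3 h, plates centrifuged, formazan dissolved in DMSO, absorbance read at 540 nm. Viability as percent of control; IC50 by median-effect analysis, mean ± SD. Cells grown in RPMI 1640 with 10% FBS.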
# [2] = Cytotoxicity against human NTUB1 cells after 72 hrs by MTT assay; type: functional, cell-based; conditions: NTUB1, 72 h; procedure, shortened: as §1
# [3] = Cell cycle arrest in human NTUB1 cells assessed as accumulation at S phase at 3 uM after 24 hrs by propidium iodide staining-based FACS analysis; type: functional
# Procedure, shortened: (§2)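 Cells (6×10^5 plated) treated 24 h; 20 µM cisplatin as reference, medium-only control. Harvested by trypsinization, PBS-washed, fixed overnight in ice-cold methanol at −20 °C. Stained 30 min at room temperature in PBS with 50 µg/mL propidium iodide plus 50 µg/mL RNase A. DNA content by FACScan flow cytometry; sub-G1 taken as apoptosis. Representative of three independent experiments.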
# [4] = Cell cycle arrest in human NTUB1 cells assessed as accumulation at S phase at 1 uM after 24 hrs by propidium iodide staining-based FACS analysis; type: functional; procedure, shortened: as §2
# PC-3 [5] = experiment: Cell cycle arrest in human PC3 cells assessed as accumulation at G2/M phase at 3 uM after 24 hrs by propidium iodide staining-based FACS analysis; type: functional; procedure, shortened: as §2
# PC-3 [6] = experiment: Cell cycle arrest in human PC3 cells assessed as accumulation at sub-G1 phase at 3 uM after 24 hrs by propidium iodide staining-based FACS analysis; type: functional; procedure, shortened: as §2
# [7] = Cell cycle arrest in human NTUB1 cells assessed as accumulation at G2/M phase at 3 uM after 24 hrs by propidium iodide staining-based FACS analysis; type: functional; procedure, shortened: as §2
# [8] = Cell cycle arrest in human NTUB1 cells assessed as accumulation at sub-G1 phase at 1 uM after 24 hrs by propidium iodide staining-based FACS analysis; type: functional; procedure, shortened: as §2
# PC-3 [9] = experiment: Cell cycle arrest in human PC3 cells assessed as accumulation at G1 phase at 3 uM after 24 hrs by propidium iodide staining-based FACS analysis; type: functional; procedure, shortened: as §2
# PC-3 [10] = experiment: Cell cycle arrest in human PC3 cells assessed as accumulation at G2/M phase at 1 uM after 24 hrs by propidium iodide staining-based FACS analysis; type: functional; procedure, shortened: as §2
# PC-3 [11] = experiment: Cell cycle arrest in human PC3 cells assessed as accumulation at S phase at 1 uM after 24 hrs by propidium iodide staining-based FACS analysis; type: functional; procedure, shortened: as §2
# PC-3 [12] = experiment: Cell cycle arrest in human PC3 cells assessed as accumulation at S phase at 3 uM after 24 hrs by propidium iodide staining-based FACS analysis; type: functional; procedure, shortened: as §2
# PC-3 [13] = experiment: Cell cycle arrest in human PC3 cells assessed as accumulation at sub-G1 phase at 1 uM after 24 hrs by propidium iodide staining-based FACS analysis; type: functional; procedure, shortened: as §2
# PC-3 [14] = experiment: Cell cycle arrest in human PC3 cells assessed as accumulation at G1 phase at 1 uM after 24 hrs by propidium iodide staining-based FACS analysis; type: functional; procedure, shortened: as §2
# [15] = Cell cycle arrest in human NTUB1 cells assessed as accumulation at G1 phase at 3 uM after 24 hrs by propidium iodide staining-based FACS analysis; type: functional; procedure, shortened: as §2
# [16] = Cell cycle arrest in human NTUB1 cells assessed as accumulation at G1 phase at 1 uM after 24 hrs by propidium iodide staining-based FACS analysis; type: functional; procedure, shortened: as §2
# [17] = Cell cycle arrest in human NTUB1 cells assessed as accumulation at sub-G1 phase at 3 uM after 24 hrs by propidium iodide staining-based FACS analysis; type: functional; procedure, shortened: as §2
# [18] = Cell cycle arrest in human NTUB1 cells assessed as accumulation at G2/M phase at 1 uM after 24 hrs by propidium iodide staining-based FACS analysis; type: functional; procedure, shortened: as §2
# NTUB1 [19] = experiment: Antimitotic activity in human NTUB1 cells assessed as accumulation of mitotic arrest cells at 0.3 to 1 uM after 24 hrs by DAPI staining-based microscopic analysis; type: functional, cell-based
# Procedure, shortened: (§3)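 NTUB1 cells seeded on serum-coated coverslips (10⁵ cells/well), incubated overnight, then treated 24 h. Fixed in 2% formaldehyde/PBS 20 min and permeabilized in cold methanol 3 min. Stained overnight with anti-α-tubulin primary, then rhodamine goat anti-rabbit secondary with 1 µg/mL DAPI for 1 h at room temperature. Mounted in 80% glycerol/PBS and examined by fluorescence microscopy; untreated medium control.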
# NTUB1 [20] = experiment: Stabilization GDP-bound alpha-tubulin in human NTUB1 cells assessed as microtubule disassembly at 10 uM after 6 hrs by Western blot analysis; type: cell-based
# Procedure, shortened: (§4)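 NTUB1 cells (1×10^6 per dish) treated 6 h; 500 nM paclitaxel reference. Lysed in Tris-HCl pH 6.8 buffer with MgCl2, EGTA, 0.5% NP-40 and protease/phosphatase inhibitors. Centrifuged 15,000g, 10 min, 4 °C to separate soluble (supernatant) from polymerized (pellet) tubulin. Fractions run on 10% SDS-PAGE and immunoblotted for α-tubulin, β-actin as control, chemiluminescent detection.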
# NTUB1 [21] = experiment: Stabilization GDP-bound alpha-tubulin in human NTUB1 cells assessed as microtubule disassembly at 500 nM after 6 hrs by Western blot analysis; type: cell-based; procedure, shortened: as §4
# NTUB1 [22] = experiment: Inhibition of alpha-tubulin assembly in human NTUB1 cells at 10 to 100 uM after 6 hrs by Western blot analysis; type: cell-based; procedure, shortened: as §4
# NTUB1 [23] = experiment: Antimitotic activity in human NTUB1 cells assessed as appearance of rounded and dead cells at 0.3 to 3 uM after 24 hrs; type: functional, cell-based
# Procedure, shortened: (§5)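 NTUB1 cells at 7×10^5 cells per 10 cm dish, treated 24 h; medium-only control. Cell rounding and death scored by light-microscopic morphology.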
# NTUB1 [24] = experiment: Inhibition of alpha-tubulin assembly in human NTUB1 cells at 0.3 to 1 uM after 24 hrs by DAPI staining-based microscopic analysis; type: cell-based; procedure, shortened: as §3
# NTUB1 [25] = experiment: Stabilization GDP-bound alpha-tubulin in human NTUB1 cells assessed as microtubule disassembly at 50 to 100 uM after 6 hrs by Western blot analysis; type: cell-based; procedure, shortened: as §4
# NTUB1 [26] = experiment: Antimitotic activity in human NTUB1 cells assessed as accumulation of mitotic arrest cells at 10 nM after 24 hrs by DAPI staining-based microscopic analysis; type: functional, cell-based; procedure, shortened: as §3
# NTUB1 [27] = experiment: Inhibition of alpha-tubulin assembly in human NTUB1 cells at 10 nM after 24 hrs by DAPI staining-based microscopic analysis; type: cell-based; procedure, shortened: as §3
# NTUB1 [28] = experiment: Antimitotic activity in human NTUB1 cells assessed as appearance of rounded and dead cells at 10 nM after 24 hrs; type: functional, cell-based; procedure, shortened: as §5
smiles,measurement,setting,value
CCCNC(=O)c1ccc(/C=C/C(=O)c2cc(OC)ccc2OC)cc1,IC50,PC-3 [1],1.5 µM
same,IC50,[2],2.26 µM
COc1ccc(OC)c(C(=O)/C=C/c2ccc(C(=O)O)s2)c1,IC50,[2],> 50 µM
CCCOC(=O)c1ccc(/C=C/C(=O)c2cc(OC)ccc2OC)cc1,IC50,PC-3 [1],26.9 µM
same,IC50,[2],6.01 µM
COc1ccc(OC)c(C(=O)/C=C/c2ccc(C(=O)N(C)C)cc2)c1,IC50,PC-3 [1],4.58 µM
same,IC50,[2],3.89 µM
CCN(CC)C(=O)c1ccc(/C=C/C(=O)c2cc(OC)ccc2OC)cc1,IC50,PC-3 [1],3.79 µM
same,IC50,[2],2.69 µM
COc1ccc(OC)c(C(=O)/C=C/c2ccc(C(=O)NC3CCCCC3)cc2)c1,IC50,PC-3 [1],6.3 µM
same,IC50,[2],2.25 µM
COc1ccc(OC)c(C(=O)/C=C/c2ccc(C(=O)OCc3ccccc3)cc2)c1,IC50,PC-3 [1],17.9 µM
same,IC50,[2],13.3 µM
COc1ccc(OC)c(C(=O)/C=C/c2ccc(C(=O)N(C)CCO)cc2)c1,IC50,PC-3 [1],5.75 µM
same,IC50,[2],4.42 µM
CCOC(=O)c1ccc(/C=C/C(=O)c2cc(OC)ccc2OC)cc1,IC50,PC-3 [1],5.7 µM
same,IC50,[2],4.49 µM
COc1ccc(OC)c(C(=O)/C=C/c2ccc(C(=O)OC(C)C)cc2)c1,IC50,PC-3 [1],6.74 µM
same,IC50,[2],4.42 µM
COc1ccc(OC)c(C(=O)/C=C/c2ccc(C(=O)OCC=C(C)C)cc2)c1,IC50,PC-3 [1],> 50 µM
same,IC50,[2],13.4 µM
CNC(=O)c1ccc(/C=C/C(=O)c2cc(OC)ccc2OC)cc1,IC50,PC-3 [1],2.13 µM
same,IC50,[2],2.2 µM
COc1ccc(OC)c(C(=O)/C=C/c2ccc(C(=O)NC(C)C)cc2)c1,Activity,[3],21.2%
same,Activity,[4],27.2%
same,Activity,PC-3 [5],25.43%
same,Activity,PC-3 [6],14.26%
same,Activity,[7],24.2%
same,Activity,[8],1.84%
same,Activity,PC-3 [9],36.73%
same,Activity,PC-3 [10],19.22%
same,IC50,PC-3 [1],1.58 µM
same,Activity,PC-3 [11],25.83%
same,Activity,PC-3 [12],16.09%
same,Activity,PC-3 [13],9.25%
same,Activity,PC-3 [14],38.85%
same,Activity,[15],22.3%
same,Activity,[16],44.9%
same,Activity,[17],30.3%
same,Activity,[18],22.6%
same,IC50,[2],1.97 µM
COc1ccc(OC)c(C(=O)/C=C/c2ccc(C(=O)O)cc2)c1,IC50,PC-3 [1],7.24 µM
same,IC50,[2],5.7 µM
COC(=O)c1ccc(/C=C/C(=O)c2cc(OC)ccc2OC)cc1,IC50,PC-3 [1],4.85 µM
same,IC50,[2],3.51 µM
COc1ccc(OC)c(C(=O)/C=C/c2ccc(C(=O)N3CCCC3)cc2)c1,Activity,[3],11.3%
same,Activity,NTUB1 [19],Active
same,Activity,[4],28.8%
same,Activity,PC-3 [5],27.69%
same,Activity,PC-3 [6],24.45%
same,Activity,[7],18.3%
same,Activity,[8],2.16%
same,Activity,NTUB1 [20],inactive
same,Activity,PC-3 [9],18.44%
same,Activity,PC-3 [10],14.02%
same,IC50,PC-3 [1],0.53 µM
same,Activity,NTUB1 [21],Active
same,inhibition,NTUB1 [22],inactive
same,Activity,NTUB1 [23],Active
same,Activity,PC-3 [11],25.28%
same,inhibition,NTUB1 [24],Active
same,Activity,NTUB1 [25],Dose-dependent effect
same,Activity,PC-3 [12],21.83%
same,Activity,PC-3 [13],7.8%
same,Activity,PC-3 [14],45.81%
same,Activity,[15],7.03%
same,Activity,[16],46.6%
same,Activity,[17],61%
same,Activity,[18],20.4%
same,IC50,[2],1.26 µM
CCNC(=O)c1ccc(/C=C/C(=O)c2cc(OC)ccc2OC)cc1,IC50,PC-3 [1],4.18 µM
same,IC50,[2],3.76 µM
CC(=O)O[C@H]1C(=O)[C@@]2(C)[C@H]([C@H](OC(=O)c3ccccc3)[C@]3(O)C[C@H](OC(=O)[C@H](O)[C@@H](NC(=O)c4ccccc4)c4ccccc4)C(C)=C1C3(C)C)[C@]1(OC(C)=O)CO[C@@H]1C[C@@H]2O,Activity,NTUB1 [26],Active
same,inhibition,NTUB1 [27],inactive
same,Activity,NTUB1 [28],Active
COc1ccc(OC)c(C(/C=C/c2ccc(C(=O)NC3CC3)cc2)=N/C2CC2)c1,IC50,PC-3 [1],4.26 µM
same,IC50,[2],3.57 µM

# — ChEMBL document CHEMBL1157660, “Synthesis and biological evaluation of 2',5'-dimethoxychalcone derivatives as microtubule-targeted anticancer agents” (Bioorg Med Chem, 2010)
